Source: ChEMBL document CHEMBL1154279, “Cytotoxic compounds from the stems of Cinnamomum tenuifolium” (J Nat Prod, 2009)
Active and inactive are the calls of the source. The calls are words filed in the database; no cut-off is given here.

Key:
[1] = tested on: DU-145; test: Cell cycle arrest in human DU145 cells assessed as accumulation of cells at S phase at 1 uM after 72 hrs using propidium iodide stain by flow cytometry; assay type: functional
In short: (§1)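 DU145 cells treated with 1, 5, 10 or 100 µM for 24 or 72 h; vehicle 1% DMSO in water. Adherent and floating cells pooled, fixed in PBS-MeOH (1:2) at 4 °C for at least 18 h, then stained 30 min at room temperature in the dark with propidium iodide 50 µg/mL plus RNase A 50 µg/mL. Flow cytometry, excitation 488 nm, emission above 580 nm, doublets gated out. Sub-G1 region taken as DNA damage; at least three runs.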

[2] = tested on: DU-145; test: Cell cycle arrest in human DU145 cells assessed as accumulation of cells at sub-G1 phase at 5 uM after 24 hrs using propidium iodide stain by flow cytometry; assay type: functional; in short: as §1
[3] = tested on: DU-145; test: Cell cycle arrest in human DU145 cells assessed as accumulation of cells at G1 phase at 100 uM after 72 hrs using propidium iodide stain by flow cytometry; assay type: functional; in short: as §1
[4] = tested on: DU-145; test: Induction of apoptosis in human DU145 cells assessed as change in cellular morphology after 24 hrs by Hoechst 33342 stainig; assay type: functional, cell-based
In short: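 DU145 cells exposed to 1 and 100 µM for 24 h, vehicle 1% DMSO. Fixed in 3.7% paraformaldehyde, stained with Hoechst 33342 (5 µg/mL) at 37 °C for 1 h and examined by fluorescence microscopy. Cells with reduced nuclear size, chromatin condensation or nuclear fragmentation scored as apoptotic.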

[5] = tested on: DU-145; test: Cell cycle arrest in human DU145 cells assessed as accumulation of cells at S phase at 100 uM after 24 hrs using propidium iodide stain by flow cytometry; assay type: functional; in short: as §1
[6] = tested on: DU-145; test: Cell cycle arrest in human DU145 cells assessed as accumulation of cells at S phase at 5 uM after 24 hrs using propidium iodide stain by flow cytometry; assay type: functional; in short: as §1
[7] = tested on: DU-145; test: Cell cycle arrest in human DU145 cells assessed as accumulation of cells at S phase at 5 uM after 72 hrs using propidium iodide stain by flow cytometry; assay type: functional; in short: as §1
[8] = tested on: DU-145; test: Induction of apoptosis in human DU145 cells assessed as caspase3 activation at 10 uM by ELISA; assay type: functional, cell-based
In short: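 DU145 cells treated with 10 µM for 1, 3, 6, 12 and 24 h and lysed. Lysate (60 µg) incubated with Ac-DEVD-pNA or Ac-LEHD-pNA in PIPES buffer pH 7.2 at 37 °C for 1 h in the dark. pNA release read at 405 nm and expressed as percent change against untreated control.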

[9] = tested on: DU-145; test: Cell cycle arrest in human DU145 cells assessed as accumulation of cells at G1 phase at 5 uM after 72 hrs using propidium iodide stain by flow cytometry; assay type: functional; in short: as §1
[10] = tested on: DU-145; test: Cell cycle arrest in human DU145 cells assessed as accumulation of cells at G1 phase at 5 uM after 24 hrs using propidium iodide stain by flow cytometry; assay type: functional; in short: as §1
[11] = tested on: DU-145; test: Cytotoxicity against human DU145 cells at 100 uM after 72 hrs by Trypan blue dye exclusion test; assay type: functional, cell-based
In short: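 DU145 cells (1 × 10^5 per 60 mm dish) treated the following day with 1–100 µM for 24, 48 and 72 h. Cells harvested, washed twice with PBS and stained with trypan blue; unstained viable cells counted by microscope with a hemocytometer. Mean ± SE.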

[12] = tested on: DU-145; test: Cell cycle arrest in human DU145 cells assessed as accumulation of cells at G2/M phase at 10 uM after 72 hrs using propidium iodide stain by flow cytometry; assay type: functional; in short: as §1
[13] = tested on: DU-145; test: Cell cycle arrest in human DU145 cells assessed as accumulation of cells at G2/M phase at 5 uM after 72 hrs using propidium iodide stain by flow cytometry; assay type: functional; in short: as §1
[14] = tested on: DU-145; test: Cell cycle arrest in human DU145 cells assessed as accumulation of cells at G1 phase at 10 uM after 72 hrs using propidium iodide stain by flow cytometry; assay type: functional; in short: as §1
[15] = tested on: DU-145; test: Antiproliferative activity in human DU145 cells at 10 uM after 24 hrs by XTT assay in the presence of Ac-LEHD-CMK; assay type: functional, cell-based
In short: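 DU145 cells pretreated 60 min with 50 µM Ac-DEVD-CMK or 50 µM Ac-LEHD-CMK, then exposed to 10 µM compound for 24 h (vehicle 1% DMSO in water). Proliferation read by XTT: labeling mixture added for 4 h at 37 °C, OD 450 nm (reference 650 nm) versus control wells; mean ± SE of three experiments.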

[16] = tested on: DU-145; test: Cell cycle arrest in human DU145 cells assessed as accumulation of cells at G2/M phase at 10 uM after 24 hrs using propidium iodide stain by flow cytometry; assay type: functional; in short: as §1
[17] = tested on: DU-145; test: Cell cycle arrest in human DU145 cells assessed as accumulation of cells at sub-G1 phase at 10 uM after 24 hrs using propidium iodide stain by flow cytometry; assay type: functional; in short: as §1
[18] = tested on: DU-145; test: Cell cycle arrest in human DU145 cells assessed as accumulation of cells at G1 phase at 100 uM after 24 hrs using propidium iodide stain by flow cytometry; assay type: functional; in short: as §1
[19] = tested on: DU-145; test: Cell cycle arrest in human DU145 cells assessed as accumulation of cells at G1 phase at 1 uM after 24 hrs using propidium iodide stain by flow cytometry; assay type: functional; in short: as §1
[20] = tested on: DU-145; test: Cell cycle arrest in human DU145 cells assessed as accumulation of cells at sub-G1 phase at 5 uM after 72 hrs using propidium iodide stain by flow cytometry; assay type: functional; in short: as §1
[21] = tested on: DU-145; test: Reduction of mitochondrial membrane potential in human DU145 cells using rhodamine 123 staining by spectrophotofluorimeter; assay type: functional, cell-based
In short: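 DU145 cells incubated 6, 12, 18 or 24 h with or without 10 and 100 µM, then given 10 µM rhodamine 123 in serum-free medium for 15 min at 37 °C. Collected cells read within 15 min by spectrofluorimeter (ex 495, em 520 nm); three experiments.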

[22] = tested on: DU-145; test: Cell cycle arrest in human DU145 cells assessed as accumulation of cells at G2/M phase at 1 uM after 24 hrs using propidium iodide stain by flow cytometry; assay type: functional; in short: as §1
[23] = tested on: DU-145; test: Cell cycle arrest in human DU145 cells assessed as accumulation of cells at G2/M phase at 100 uM after 72 hrs using propidium iodide stain by flow cytometry; assay type: functional; in short: as §1
[24] = tested on: DU-145; test: Cell cycle arrest in human DU145 cells assessed as accumulation of cells at S phase at 1 uM after 24 hrs using propidium iodide stain by flow cytometry; assay type: functional; in short: as §1
[25] = tested on: DU-145; test: Cell cycle arrest in human DU145 cells assessed as accumulation of cells at sub-G1 phase at 10 uM after 72 hrs using propidium iodide stain by flow cytometry; assay type: functional; in short: as §1

Compound: CCCCCCCCCCCCCCCCCCCCCCCC/C=C(/C(=O)OC)[C@@H](O)C(C)=O [SECOTENUIFOLIDE A]
- Activity [1]: 2.88%
- Activity [2]: 19.02%
- Activity [3]: 28.57%
- Activity [4]: Active
- Activity [5]: 10.04%
- Activity [6]: 4.96%
- Activity [7]: 4.05%
- Activity [8]: Active
- Activity [9]: 48.96%
- Activity [10]: 34.96%
- Activity [11]: Active
- Activity [12]: 30.83%
- Activity [13]: 31.74%
- Activity [14]: 48.3%
- Activity [15]: inactive
- Activity [16]: 36.57%
- Activity [17]: 19.72%
- Activity [18]: 35.57%
- Activity [19]: 44.45%
- Activity [20]: 14.24%
- Activity [21]: Active
- Activity [22]: 43.3%
- Activity [23]: 30%
- Activity [24]: 3.31%
- Activity [25]: 16.18%
